From PubChem BioAssay come the findings set out here.

The nature of test [1]: inhibitors of TNFa-induced NFkB p65 translocation, primary screen, imaging, HUVEC, MLSMR starter and 10KST1 sets (AID 438).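 Also: compound added about 3h40 before a 20 min TNFalpha stimulation.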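 As to inhibition: signal is the nuclear over cytoplasmic p65 intensity ratio per well.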 The conditions noted are these: HUVEC TNFa-induced p65 nuclear translocation; cell count: measured here: nuclei count (cytotoxicity indicator), at 2.08 µM; inhibition: at 2 µM, stronger effect = higher value, 0% TNFa-plus-vehicle, 100% no-TNFa wells.
The nature of test [2]: inhibitors of mutant huntingtin aggregation, primary screen, imaging, exon1htt(103Q)mCFP cells, high-content imaging (AID 483;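 active = visual image review flags a hit and inhibition of aggregation exceeds 20%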;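 also: compound exposure lasted 3 days before fixation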;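 as to nuclei count: percent of the per-plate median nuclei count of sample wells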). The following applies: exon1htt(103Q)mCFP cell line, aggregate imaging, at 2 µM; inhibition of aggregation: stronger effect = higher value; nuclei count: measured here: cell count, toxicity.
Test [3] in a line: inhibitors of E-selectin induction by TNFa, primary screen, imaging, HUVEC, immunofluorescence, MLSMR starter and 10KST1 sets (AID 487;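 active = visually confirmed hit in the image check and inhibition above 20%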;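 as to inhibition: signal is fraction of cell area covered by stained E-selectin grains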;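 as to nuclei count: 100% = median nuclei count of all wells on the same plate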). The following applies: HUVEC TNFalpha-induced E-selectin immunofluorescence imaging, at 2 µM; inhibition: stronger effect = higher value; nuclei count: measured here: cell number, toxicity.
Test [4] addresses Voltage-gated potassium channel subunit beta-2 (Rattus norvegicus) (UniProt P62483). Briefly: KvBeta enzyme negative modulators, primary screen, biochemical, NADPH fluorescence (AID 622;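 active = fluorescence slope higher than the sample average by over 3 SD, cut at about -0.22 in these data, passing the limit was not always enough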;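 also: slope of raw intensity against log time taken from 70 to 1610 s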). The conditions noted are these: recombinant KvBeta, 4-cyanobenzaldehyde reduction, at 10 µM, stronger effect = higher value.
Test [5] has the same target. Briefly: KvBeta positive modulators, primary screen, biochemical, NADPH fluorescence (AID 623;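 active = NADPH fluorescence slope more negative than the mean of all samples by about 3 SD, 99.7% confidence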;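 also: fluorescence intensity change per second fitted from 20 to 320 s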). The following applies: Recombinant KvBeta, NADPH fluorescence decrease slope, 10 min; at 10 µM; stronger effect = lower value.
Test [6] addresses Muscarinic acetylcholine receptor M4 (Homo sapiens) (UniProt P08173). Briefly: compounds altering M4/GIRK thallium flux, either direction, primary screen, M4 allosteric agonist project, cell-based, HEK293 M4/GIRK, BTC-AM (AID 625;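 active = fluorescence slope after compound addition differing from the mean of all tested samples at 99.7% confidence, mostly higher but some lower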;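 also: thallium influx through GIRK channels coupled to M4 in HEK293 cells with BTC-AM dye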). The conditions noted are these: at 10 µM, actives lie on both sides. In short, it runs like this: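 Material: HEK293 cells with M4 receptor and GIRK channels; Times: cells overnight at 37 °C, BTC-AM loading 1 h, reads 2 min total; Technique: kinetic BTC-AM fluorescence sampled at 1 Hz, 10 s pre-addition baseline; Read-out basis: slope over 15–24 s of trace normalized to starting intensity; Controls: carbachol positive, DMSO negative.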

Test [7] can be described thus: inhibitors of Sendai virus-induced IRF3 signaling, primary screen, TLR/RLR signaling modifier project, cell-based, Sendai virus stimulus, luciferase, 10K MLSCN set (AID 602276;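 active = inhibition at or above 50% at 10 µM; inactive = inhibition below 50%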;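 also: firefly luciferase from ISG56 promoter only with Renilla not read in this screen; 0% = Sendai virus plus DMSO and 100% = medium plus DMSO without virus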). The following applies: HEK293 RL24 IRF3 luciferase reporter, at 10 µM, stronger effect = higher value. Background: Reporter assays use an easily measured gene product as a stand-in for the process of interest.

The nature of test [8]: inhibitors of poly I:C-induced TLR3 signaling, primary screen, cell-based, poly I:C stimulus, luciferase, 10K MLSCN set (AID 602277;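 active = inhibition of the reporter signal at or above 50%; inactive = inhibition below 50%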). The conditions noted are these: HEK293-TLR3 RL24 IRF3 luciferase reporter, at 10 µM, stronger effect = higher value.

Each structure is given as a SMILES string. The source made the active and inactive calls.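 The calls were made as follows, unless noted: active = inhibition above 20% together with a positive visual image hit; inconclusive = visual image hit but inhibition not above 20%; inactive = no visual image hit.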

Chain of Muscarinic acetylcholine receptor M4 (Homo sapiens) (P08173 whole entry, looked up): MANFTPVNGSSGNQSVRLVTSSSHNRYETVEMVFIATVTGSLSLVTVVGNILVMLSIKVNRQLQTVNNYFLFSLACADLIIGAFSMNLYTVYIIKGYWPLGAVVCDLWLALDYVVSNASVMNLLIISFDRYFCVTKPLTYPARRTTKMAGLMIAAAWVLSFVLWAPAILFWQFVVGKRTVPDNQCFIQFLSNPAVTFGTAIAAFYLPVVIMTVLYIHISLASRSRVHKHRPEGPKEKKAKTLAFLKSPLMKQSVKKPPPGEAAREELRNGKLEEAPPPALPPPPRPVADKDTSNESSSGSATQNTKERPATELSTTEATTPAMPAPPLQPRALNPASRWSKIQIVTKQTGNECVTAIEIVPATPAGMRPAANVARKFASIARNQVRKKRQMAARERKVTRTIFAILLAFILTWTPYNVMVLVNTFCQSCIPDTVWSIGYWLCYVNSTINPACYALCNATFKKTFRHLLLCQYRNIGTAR
Chain of Voltage-gated potassium channel subunit beta-2 (Rattus norvegicus) (P62483 whole entry, looked up): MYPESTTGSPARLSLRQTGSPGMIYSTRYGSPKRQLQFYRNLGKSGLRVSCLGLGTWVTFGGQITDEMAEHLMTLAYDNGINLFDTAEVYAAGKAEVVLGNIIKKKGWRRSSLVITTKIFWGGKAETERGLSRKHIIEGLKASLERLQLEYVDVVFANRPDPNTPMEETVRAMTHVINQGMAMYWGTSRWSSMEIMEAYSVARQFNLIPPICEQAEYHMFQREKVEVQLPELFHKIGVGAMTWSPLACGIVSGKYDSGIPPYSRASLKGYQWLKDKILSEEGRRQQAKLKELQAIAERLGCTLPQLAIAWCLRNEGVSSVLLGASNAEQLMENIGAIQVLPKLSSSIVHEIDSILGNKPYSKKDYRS

One may read the inhibition as the change of the read-out against control, counted positive when it falls. For the compound `COc1cc(NC(=O)Cc2nn(C)c(=O)c3ccccc23)cc(OC)c1`, the cell count in test [1] is 693. In addition, the inhibition in test [1] was -14.8% (inactive); in test [3] it was -39% (inactive); in test [7], -12.7% (inactive); in test [8], -56.4% (inactive). Moreover, in test [2], the inhibition of aggregation was -21.4% (inactive). Further, the nuclei count in test [2] was determined as 106%; in test [3], 108%. For the same compound, the values for the fluorescence slope in test [4] and in test [6] were -0.585 (inactive) and 0.00514 (inactive), respectively. Moreover, in test [5], the NADPH fluorescence slope is -4.8e-05 (inactive).
`COC(=O)c1cc(O)c(OCc2ccccc2)c(O)c1`: the cell count in test [1] was found to be 775. Moreover, the inhibition is -2.2% (inactive) in test [1], -8.4% (inactive) in test [3], -22% (inactive) in test [7] and -58.4% (inactive) in test [8]. In addition, in test [2], the inhibition of aggregation was 20.1% (inactive). For the same compound, the nuclei count in test [2] and in test [3] was 112% throughout. Also, the fluorescence slope in test [4] was -0.552 (inactive); in test [6], 0.00449 (inactive). In addition, in test [5], the NADPH fluorescence slope is 4.3e-05 (inactive).
Regarding `Cc1ccc(C)c(N2CCN(C(=O)C3CCN(S(=O)(=O)c4c(C)noc4C)CC3)CC2)c1`, in test [1], the cell count worked out at 448. The inhibition in test [1] is -10.8% (inactive); in test [3], -17.6% (inactive); in test [7], 11.3% (inactive); in test [8] it was -1.19% (inactive). Further, the inhibition of aggregation in test [2] is 30.5% (inactive). For the same compound, the values for the nuclei count in test [2] and in test [3] were 77% and 99.8%, respectively. Further, the fluorescence slope in test [4] was -0.474 (inactive); in test [6], 0.00554 (inactive). The NADPH fluorescence slope in test [5] is -8.1e-06 (inactive).
Consider `CCCC(=O)Nc1ccc(OCC(=O)OC)cc1`, for which, in test [1], the cell count was 402. Moreover, the inhibition in test [1] is -15.4% (inactive); in test [3] it was 8% (inactive); in test [7], 11% (inactive); in test [8] it was 21.9% (inactive). Besides, in test [2], the inhibition of aggregation was 5.1% (inactive). The nuclei count came to 98.2% in test [2] and 84.9% in test [3]. In addition, the fluorescence slope in test [4] was -0.439 (inactive); in test [6] it was 0.00585 (inactive). The NADPH fluorescence slope in test [5] was -1.2e-05 (inactive).
Consider `O=C1COc2ccc(C(=O)NCc3ccco3)cc2N1`, for which, in test [1], the cell count came to 668. For the same compound, the inhibition in test [1] was -0.8% (inactive); in test [3], 85.2% (active); in test [7], -3.82% (inactive); in test [8], 9.4% (inactive). In addition, in test [2], the inhibition of aggregation is -4.2% (inactive). In addition, the nuclei count in test [2] was 79.6%; in test [3] it was 82.3%. The fluorescence slope was -0.575 (inactive) in test [4] and 0.00601 (inactive) in test [6]. In test [5], the NADPH fluorescence slope was -3.7e-05 (inactive).
Turning to `N#CCc1nc(CSc2nc3ccccc3s2)cs1`, the cell count in test [1] worked out at 347. Besides, the inhibition was -4.4% (inactive) in test [1], -27.5% (inactive) in test [3], -24.2% (inactive) in test [7] and -87.8% (inactive) in test [8]. The inhibition of aggregation in test [2] is -7.5% (inactive). The nuclei count in test [2] was determined as 98%; in test [3], 114%. Besides, the fluorescence slope in test [4] was -0.551 (inactive); in test [6], 0.0089 (inactive). Moreover, the NADPH fluorescence slope in test [5] was -2.5e-05 (inactive).
Consider `COc1ccc(Cl)cc1C(=O)n1nc(C)cc1C`, for which, in test [1], the cell count turned out to be 346. The inhibition in test [1] was -3.3% (inactive); in test [3] it was -31% (inactive); in test [7] it was -16.7% (inactive); in test [8] it was -14.6% (inactive). In addition, the inhibition of aggregation in test [2] is -15% (inactive). The nuclei count stood at 106% in test [2] and 118% in test [3]. For the same compound, the fluorescence slope in test [4] was -0.355 (inactive); in test [6], 0.00581 (inactive). Also, the NADPH fluorescence slope in test [5] was -1.5e-05 (inactive).
Consider `CCCCCn1c(=O)[nH]c2cc(C(=O)NCCCN3CCCCC3)ccc2c1=O`, for which, in test [1], the cell count amounted to 255. Further, the inhibition was -2.1% (inactive) in test [1], -32.3% (inactive) in test [3], 7.49% (inactive) in test [7] and 6.91% (inactive) in test [8]. The inhibition of aggregation in test [2] is -0.1% (inactive). Moreover, the figures for the nuclei count in test [2] and in test [3] were 77.4% and 109%, respectively. Also, the figures for the fluorescence slope in test [4] and in test [6] were -0.298 (inactive) and 0.00603 (inactive), respectively. For the same compound, the NADPH fluorescence slope in test [5] was -5.4e-05 (inactive).
In the case of `CCOc1ccccc1NC(=O)N1CCCC1C(=O)Nc1nnc(CC)s1` (centres undefined), in test [1], the cell count stood at 599. Also, the inhibition in test [1] was -0.7% (inactive); in test [3], -86% (inactive); in test [7], 1.66% (inactive); in test [8] it was 12.7% (inactive). Also, the inhibition of aggregation in test [2] is -35.9% (inactive). Besides, the results for the nuclei count in test [2] and in test [3] were 63.6% and 98.7%, respectively. The results for the fluorescence slope in test [4] and in test [6] were -0.296 (inactive) and 0.00525 (inactive), respectively. The NADPH fluorescence slope in test [5] is -3.1e-05 (inactive).
`O=C(Nc1ccc(Cl)c(Cl)c1)Nc1cc(C(=O)N2CCOCC2)ccc1N1CCCCC1`: in test [1], the cell count was 580. Moreover, the inhibition in test [1] is -17.7% (inactive); in test [3], -44.8% (inactive); in test [7], 13.7% (inactive); in test [8] it was 13.1% (inactive). In test [2], the inhibition of aggregation was -5.4% (inactive). Moreover, the nuclei count in test [2] and in test [3] was 114% in each case. The fluorescence slope in test [4] is -0.441 (inactive); in test [6] it was 0.00555 (inactive). In test [5], the NADPH fluorescence slope is -7.7e-06 (inactive).
For the compound `N#CC1=C(N)N(c2ccccc2)C2=C(C(=O)CCC2)C1c1cccs1` (centres undefined), the cell count in test [1] was found to be 610. Further, the inhibition in test [1] was 0% (inactive); in test [3] it was -53.5% (inactive); in test [7], -12.6% (inactive); in test [8], -9.24% (inactive). For the same compound, the inhibition of aggregation in test [2] is 3.8% (inactive). For the same compound, the nuclei count came out at 108% in test [2] and 98.1% in test [3]. In addition, the fluorescence slope in test [4] was -0.362 (inactive); in test [6], 0.00595 (inactive). In test [5], the NADPH fluorescence slope was -4.2e-05 (inactive).
`COc1cc(C(=O)N2CCCC(c3nc(-c4cccs4)no3)C2)cc(OC)c1OC` (centres undefined): the cell count in test [1] came out at 709. Further, the inhibition in test [1] is -19.4% (inactive); in test [3], -30.6% (inactive); in test [7], 13.5% (inactive); in test [8] it was 12.8% (inactive). Moreover, the inhibition of aggregation in test [2] was 4.4% (inactive). Further, the nuclei count in test [2] was 89%; in test [3], 101%. The fluorescence slope in test [4] is -0.508 (inactive); in test [6] it was 0.00584 (inactive). Moreover, the NADPH fluorescence slope in test [5] is -0.000226 (inactive).
Regarding `CCOc1ccc(OCC)c(NC(=O)C2CCN(S(=O)(=O)c3cnc[nH]3)CC2)c1`, in test [1], the cell count amounted to 377. For the same compound, the inhibition in test [1] was -1.3% (inactive); in test [3], 22.9% (inactive); in test [7], 4.79% (inactive); in test [8], 10.8% (inactive). Also, the inhibition of aggregation in test [2] is -15.6% (inactive). Besides, the results for the nuclei count in test [2] and in test [3] were 101% and 80.4%, respectively. Besides, the fluorescence slope was -0.572 (inactive) in test [4] and 0.00665 (inactive) in test [6]. For the same compound, the NADPH fluorescence slope in test [5] is -2.9e-05 (inactive).
As to `O=C1CCCC2=C1C(c1ccsc1)CC(=O)N2c1ccccc1` (centres undefined), the cell count in test [1] was 550. Also, the inhibition in test [1] was -11.1% (inactive); in test [3], -88.5% (inactive); in test [7], 15.9% (inactive); in test [8] it was 19.3% (inactive). The inhibition of aggregation in test [2] is -6.3% (inactive). The nuclei count worked out at 100% in test [2] and 95.1% in test [3]. Moreover, the fluorescence slope was -0.422 (inactive) in test [4] and 0.00622 (inactive) in test [6]. The NADPH fluorescence slope in test [5] is -0.000362 (inactive).
